Assay outcomes from PubChem.
An excerpt weighted towards active compounds, which were near 0.7% of everything screened.
procasp3 activ: activators of human procaspase-3; activation, % at 8.5 µM; recombinant procaspase-3 D3A, Ac-DEVD-pNA absorbance 405 nm; P42574; hit rate 0.11% among 330,000; AID 463141;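 active = activation above the mean of all tested compounds plus 3 SD, cut at about 21% in these data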;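 note: 0% = DMSO alone and 100% = DMSO wells spiked with extra 5 µM PC-3 D3A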
Target sequence (P42574 whole entry D9A/D28A/D175A): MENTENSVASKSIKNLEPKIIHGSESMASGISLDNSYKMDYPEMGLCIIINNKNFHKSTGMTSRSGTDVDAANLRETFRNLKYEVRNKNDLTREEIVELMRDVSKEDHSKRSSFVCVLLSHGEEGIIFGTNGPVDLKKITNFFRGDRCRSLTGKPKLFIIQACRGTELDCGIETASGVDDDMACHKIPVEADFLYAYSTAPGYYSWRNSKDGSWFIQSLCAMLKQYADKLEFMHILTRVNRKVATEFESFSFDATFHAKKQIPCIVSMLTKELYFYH
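System: Procaspase-3 D3A mutant. Medium: Zinc-free 300 mM NaCl, 50 mM HEPES, 0.01% Triton X-100. Schedule: 1 h preincubation plus 2 h reaction at 25 °C. Measured by: 405 nm absorbance of p-nitroaniline, reads at 0 and 120 min. Read-out: percent activation relative to control range.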
FXN GAA850 act: increases GAA850 frataxin promoter reporter activity; HEK293 lucGAA850 FXN promoter luciferase reporter, 24 h; percent of 10 µM SAHA response; activation, % at 6 µM; hit rate 0.56% among 360,000;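 active = activation above the average of all compounds screened plus 3 SD, cutoff fixed separately per campaign, cut at about 7.5% in these data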;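 note: 0% = DMSO wells and 100% = 10 µM SAHA wells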
procasp7 counter: counter-screen for procaspase-3 activators: activators of human procaspase-7; recombinant procaspase-7, Ac-DEVD-pNA absorbance 405 nm; D23A/D198A/D206A triple mutant, cannot self-cleave; scale: DMSO 0, 5 µM enzyme 100; activation, % at 8.5 µM; P55210; hit rate 0.093% among 330,000;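 active = percent activation above the screen-wide mean plus 3 SD, cut at about 25% in these data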
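Assay system: Uncleavable procaspase-7 mutant enzyme / Input: 2 µM procaspase-7 mutant as dispensed / Dosing: single nominal 8.5 µM compound dose, 0.8% DMSO final / Timing: 1 h enzyme–compound preincubation and 2 h substrate reaction, both 25 °C / Detection: p-Nitroaniline absorbance at 405 nm, read at 0 and 120 min / Replication: singlicate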
procasp7 triplic: counter-screen for procaspase-3 activators: activators of human procaspase-7. shares compounds with procasp3 activ. recombinant procaspase-7, Ac-DEVD-pNA absorbance; asp23/198/206-to-Ala mutant, cannot self-cleave. activation, % at 8.5 µM. 210 tested, under 10 active. AID 488941;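 active = mean activation above a set limit taken from an earlier procaspase-7 screen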;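 note: 0% = DMSO wells and 100% = DMSO plus 5 µM procaspase-7 enzyme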
proCasp3 confirm: confirmation of human procaspase-3 activators | shares compounds with procasp3 activ | recombinant PC-3 D3A, Ac-DEVD-pNA absorbance 405 nm; 100% is higher-enzyme control | activation, % at 8.5 µM | hit rate 10% among 210 | AID 488954;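 active = mean activation above a set limit carried over from the earlier primary screen, cut at about 22% in these data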
GAA30 FXN cntr: GAA30 FXN promoter activation counter-screen. HEK293 lucGAA30 FXN promoter luciferase, 24 h; DMSO = 0%, 5 µM ipriflavone = 100%. shares compounds with FXN GAA850 act. activation, % at 6 µM. hit rate 66% among 1,900;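 active = mean activation above the mean of solvent-only control wells plus 3 SD, cut at about 22% in these data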;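 note: counterscreen of GAA850 promoter hits where activity marks nonselective or luminescence artifacts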
GAA850 confirm: GAA850 FXN promoter activation confirmation. shares compounds with FXN GAA850 act. HEK293 lucGAA850 FXN promoter luciferase reporter, 24 h; 100% = activation by SAHA. activation, % at 6 µM. hit rate 86% among 1,900. AID 588351;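 active = mean activation above a set limit taken from the primary screen, cut at about 8% in these data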;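 note: 0% = DMSO wells and 100% = 10 µM SAHA wells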
Active calls of the source: *; x = no result shown.

SMILES	procasp3 activ	FXN GAA850 act	procasp7 counter	procasp7 triplic	proCasp3 confirm	others
CCOC(=O)[C@H]1[C@H]2COc3ccccc3[C@@H]2N2C(=O)c3cc(C)ccc3NC(=O)[C@@]12C	1	-6	-3	x	x
C[C@@H]1C(c2ccc(F)cc2)=NN(c2ccccc2)[C@H]1C(=O)N1CCOC1=O	4	1	7	x	x
CCOc1ccc(NC(=O)CCn2nc(C)c(S(=O)(=O)N3CCCCC3)c2C)cc1	-8	0	5	x	x
O=S(=O)(c1cccs1)N1CCN(c2ccccc2Cl)CC1	2	3	-3	x	x
COc1ccc([C@@H]2[C@@H]3C(=O)N(C(C)(C)C)C(=O)[C@@H]3[C@]3(C)C(=O)N(c4cccc(C)c4)C(=O)N23)cc1	-9	4	3	x	x
C=CCn1c2ccccc2c(=O)c2cc(C#CC3(O)CCCCC3)ccc21	150*	11*	-22	-21	-14	GAA30 FXN cntr=104*;GAA850 confirm=55*
CCN(CC)c1ccc(/C=N/NC(=O)c2cccc(S(=O)(=O)Nc3ccccc3OC)c2)c(O)c1	39*	-11	23	15	20
C/C(=N\NC1=NCCN1)c1ccc(N)c([N+](=O)[O-])c1	5	2	-7	x	x
O=C(NCc1ccccn1)C1Nc2ccc(C(F)(F)F)cc2C2C=CCC12 (stereo unspecified)	-5	0	-3	x	x
COc1ccc(-c2nn(-c3ccccc3)cc2CNC[C@H]2O[C@@H](n3cnc4c(N)ncnc43)[C@H](O)[C@@H]2O)cc1	0	4	12	x	x
COc1ccc(S(=O)(=O)N2CCN(C(=O)c3ccco3)CC2)cc1C(C)(C)C	8	2	7	x	x
Cc1ccc(S(=O)(=O)CC(CN2CCOCC2)N2CCOCC2)cc1 (stereo unspecified)	3	2	-9	x	x
Clc1ccc(/C=N/Nc2ncnc3nc[nH]c23)cc1	-5	9.8*	-2	x	x	GAA30 FXN cntr=110*;GAA850 confirm=50*
COc1ccc2cc(CO)c3cc(OC)c(OC)cc3c2c1	1	-3	-4	x	x
CCc1nnc(NC(=O)c2c(-c3ccccc3)noc2C)s1	2	1	-11	x	x
Cc1ccc(CS(=O)(=O)c2ncc(Cl)c(C(=O)Nc3ccc(OC(F)F)cc3)n2)cc1	-10	-2	-10	x	x
CC(C)CC(=O)NC(Nc1ccc([N+](=O)[O-])cc1)C(Cl)(Cl)Cl (stereo unspecified)	9	-1	7	x	x
CC(NS(C)(=O)=O)C(c1cccs1)N1CCN(C)CC1 (stereo unspecified)	2	1	9	x	x
CCN1CCCC1CNC(=O)c1ccc2c(c1)NC(=O)/C(=C\c1ccccc1Cl)S2 (stereo unspecified)	x	1	x	x	x
C=C1c2nc3ccccc3n2C=C(c2ccc(C)cc2)N1c1ccccc1	x	-3	x	x	x
CCCCCCN1C=CC(=C/C=C(\C#N)C(=O)OCC)C=C1	24*	2	-20	-21	-9
CCN(CC(=O)Nc1ccc(NC(C)=O)cc1)C(=O)c1ccccc1CCc1ccccc1	-1	-2	3	x	x
CCS(=O)(=O)c1ncc(Cl)c(C(=O)Nc2ccc(C)cc2)n1	-2	19*	-4	x	x	GAA30 FXN cntr=-61;GAA850 confirm=1
COC(=O)Cn1c(=NC(=O)c2cc(-c3cccs3)nc3ccccc23)sc2cc(S(N)(=O)=O)ccc21	78*	1	2	-20	-15
CCCc1ccc(OCc2ccc(C(=O)N3CCSCC3)o2)cc1	22*	7.6*	-1	5	4	GAA30 FXN cntr=100*;GAA850 confirm=38*
CCn1c(SC(C)C(=O)NCC2CCCO2)nc2ccccc21 (stereo unspecified)	39*	2	-3	2	4
CCOC(=O)CC(=O)CSc1nc2sc(C)cc2c(=O)n1Cc1ccco1	59*	0	0	-2	-1
